A short description of data set [1]: Drug uptake in BALB/c mouse small intestine implanted with mouse 4T1 cells assessed per gram of tissue at 0.18 mg/kg, ip after 72 hrs by HPLC-based fluorescence analysis. To be noted: in vivo. It counts as ADME, organism-based. In outline:
(§1)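 Female BALB/c mice with 4T1 cells (1 × 10^6 in HBSS) implanted in left rear thigh; single i.p. dose, 7 in ethanol/PEG400/H2O (2/3/5) with 0.1% DMSO, mono-L-aspartyl chlorin e6 in saline; kept dark until sacrifice. Tissues washed, frozen, homogenized in CH3OH/DMSO/H2O (32/8/1), centrifuged 2300×g; supernatant analysed by HPLC with fluorescence detection; three animals per time point.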

For data set [2], the system named is Heart. In words: Drug uptake in BALB/c mouse heart implanted with mouse 4T1 cells assessed per gram of tissue at 0.18 mg/kg, ip after 24 hrs by HPLC-based fluorescence analysis. It counts as ADME, organism-based. To be noted: in vivo. The essentials: (§2)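 Female BALB/c mice bearing 4T1 thigh tumours received an i.p. dose in ethanol/PEG400/H2O (2/3/5) with 0.1% DMSO, or in saline, and were kept dark until killed. Tissues were weighed (100 mg), homogenised in CH3OH/DMSO/H2O (32/8/1) and centrifuged twice at 2300×g at 4°C. Supernatants were analysed by HPLC with fluorescence detection (λex 404/λem 654 nm or λex 400/λem 666 nm). n = 3 per time point.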

For data set [3], the system named is Muscle tissue. In words: Drug uptake in BALB/c mouse muscle implanted with mouse 4T1 cells assessed per gram of tissue at 0.18 mg/kg, ip after 6 hrs by HPLC-based fluorescence analysis. It counts as ADME, organism-based. To be noted: in vivo. The essentials: as §2
Data set [4] deals with Liver. In words: Drug uptake in BALB/c mouse liver implanted with mouse 4T1 cells assessed per gram of tissue at 0.18 mg/kg, ip after 24 hrs by HPLC-based fluorescence analysis. The note with it: in vivo. It counts as ADME, organism-based. In outline: as §2
For data set [5], the system named is HeLa. As to the kind of experiment: Drug uptake in human HeLa cells at 0.1 uM after 24 hrs by spectrophotometrical analysis. It counts as ADME, cell-based. In outline: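 HeLa cells (2.5 × 10^6/well) in DMEM with 10% FCS, preincubated 24 h at 37°C; photosensitizer added to 0.1 µM final (1% DMSO) for 24 h, two wells each. Cells washed twice with PBS, lysed in DMSO, Soret-band absorbance read against DMSO calibration; mean of three replicate experiments.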

Data set [6] relates to Stomach. As to the kind of experiment: Drug uptake in BALB/c mouse stomach implanted with mouse 4T1 cells assessed per gram of tissue at 0.18 mg/kg, ip after 72 hrs by HPLC-based fluorescence analysis. Format: ADME, organism-based. To be noted: in vivo. The essentials:
as §1

Data set [7] relates to Muscle tissue. As to the kind of experiment: Drug uptake in BALB/c mouse muscle implanted with mouse 4T1 cells assessed per gram of tissue at 0.18 mg/kg, ip after 12 hrs by HPLC-based fluorescence analysis. It counts as ADME, organism-based. The note with it: in vivo. In outline: as §2
Data set [8] has as its system Urinary bladder. As to the kind of experiment: Drug uptake in BALB/c mouse bladder implanted with mouse 4T1 cells assessed per gram of tissue at 0.18 mg/kg, ip after 48 hrs by HPLC-based fluorescence analysis. Format: ADME, organism-based. The note with it: in vivo. In outline:
as §2

Data set [9] has as its system 4T1. In words: Induction of necrosis in mouse 4T1 cells implanted in BALB/c mouse at 5 mg/kg, ip irradiated at 48 J/cm2 measured at 1 day post PDT by […]-based fluorescence microscopic analysis. It counts as functional, organism-based. The note with it: 0.18 mg/kg, in the assay text read “0.18 mg/kg” for “5 mg/kg”. The essentials:
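Skin-plus-tumor slides from 4T1-bearing mice 1 day after PDT; proteinase K treatment, then dual apoptosis/necrosis detection reagent at room temperature in dark, washed in PBS, examined by fluorescence microscopy.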

Data set [10] deals with 4T1. In words: Drug uptake in mouse 4T1 cells implanted in BALB/c mouse assessed per gram of tissue at 0.18 mg/kg, ip after 72 hrs by HPLC-based fluorescence analysis. The note with it: in vivo. Format: ADME, organism-based. The essentials:
as §1

In data set [11] the test system is Kidney. As to the kind of experiment: Drug uptake in BALB/c mouse kidney implanted with mouse 4T1 cells assessed per gram of tissue at 0.18 mg/kg, ip after 24 hrs by HPLC-based fluorescence analysis. Format: ADME, organism-based. To be noted: in vivo. The essentials: as §2
Data set [12] relates to Liver. As to the kind of experiment: Drug uptake in BALB/c mouse liver implanted with mouse 4T1 cells assessed per gram of tissue at 0.18 mg/kg, ip after 48 hrs by HPLC-based fluorescence analysis. It counts as ADME, organism-based. To be noted: in vivo. The essentials:
as §2

Data set [13] relates to 4T1. As to the kind of experiment: Antitumor activity against mouse 4T1 cells implanted in BALB/c mouse at 0.045 mg/kg, ip assessed as tumor growth inhibition administered for 48 hrs followed by irradiation at 40 mW/cm2 measured after 7 days. It counts as functional, organism-based. In outline: (§3)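 Female BALB/c mice carried 4T1 thigh tumours (1 × 10^6 cells) of 50–60 mm3. They were dosed i.p. at 250–31.25 nmol·kg−1 in ethanol/PEG400/H2O (2/3/5) containing 0.1% DMSO and kept dark. At 48 h the tumour was irradiated with a 100-W halogen lamp at 40 mW·cm−2 for 20.1 min. Tumour size was measured daily by caliper as length × width²/2 and normalised to day 0.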

Data set [14] deals with Mus musculus. In words: Drug uptake in mouse 4T1 cells implanted BALB/c mouse assessed as time for drug accumulation at 0.045 to 0.36 mg/kg, ip administered for 48 hrs followed by irradiation at 40 mW/cm2. To be noted: in vivo.
For data set [15], the system named is 4T1. In words: Photocytotoxicity against mouse 4T1 cells assessed as cell survival preincubated for 24 hrs followed by irradiation at 16 J/cm2 measured at 24 hrs by WST-8 assay. It counts as functional, cell-based. To be noted: 4T1, light or radiation study. In outline: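 Cells (5 × 10^3/well) in DMEM with 10% FCS, 24 h at 37°C, 5% CO2; photosensitizer 1–50000 nM (1% DMSO final) for 24 h, washed, fresh medium. Irradiated with 100-W halogen lamp through λ>500 nm or λ>600 nm cutoff filter to 16 J·cm−2; WST-8 absorbance at 450 nm 24 h later, survival normalized to no-drug wells.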

The subject of data set [16] is Lung. As to the kind of experiment: Drug uptake in BALB/c mouse lung implanted with mouse 4T1 cells assessed per gram of tissue at 0.18 mg/kg, ip after 72 hrs by HPLC-based fluorescence analysis. To be noted: in vivo. Format: ADME, organism-based. In outline:
as §2

Data set [17] concerns Liver. In words: Drug uptake in BALB/c mouse liver implanted with mouse 4T1 cells assessed per gram of tissue at 0.18 mg/kg, ip after 72 hrs by HPLC-based fluorescence analysis. Format: ADME, organism-based. The note with it: in vivo. The essentials: as §2
For data set [18], the system named is Urinary bladder. In words: Drug uptake in BALB/c mouse bladder implanted with mouse 4T1 cells assessed per gram of tissue at 0.18 mg/kg, ip after 72 hrs by HPLC-based fluorescence analysis. The note with it: in vivo. Format: ADME, organism-based. The essentials: as §2
Data set [19] can be described thus: Drug uptake in BALB/c mouse large intestine implanted with mouse 4T1 cells assessed per gram of tissue at 0.18 mg/kg, ip after 24 hrs by HPLC-based fluorescence analysis. Format: ADME, organism-based. To be noted: in vivo. In outline:
as §2

The nature of data set [20]: Drug uptake in BALB/c mouse large intestine implanted with mouse 4T1 cells assessed per gram of tissue at 0.18 mg/kg, ip after 12 hrs by HPLC-based fluorescence analysis. It counts as ADME, organism-based. To be noted: in vivo. The essentials:
as §2

Data set [21] relates to 4T1. In words: Antitumor activity against mouse 4T1 cells implanted in BALB/c mouse at 0.18 mg/kg, ip assessed as tumor growth inhibition administered for 48 hrs followed by irradiation at 40 mW/cm2 for 20.1 mins measured after 5 days by Vernier calipers. It counts as functional, organism-based. The essentials:
as §3

For data set [22], the system named is Lung. As to the kind of experiment: Drug uptake in BALB/c mouse lung implanted with mouse 4T1 cells assessed per gram of tissue at 0.18 mg/kg, ip after 48 hrs by HPLC-based fluorescence analysis. To be noted: in vivo. It counts as ADME, organism-based. The essentials:
as §2

The subject of data set [23] is Plasma. As to the kind of experiment: Drug uptake in BALB/c mouse plasma implanted with mouse 4T1 cells at 0.045 mg/kg, ip after 1 to 24 hrs by HPLC analysis. Format: ADME, organism-based. The note with it: in vivo.

Calls of active or inactive are those of the source.

In the case of `CN1CC2C3=N/C(=C(/c4c(F)c(F)c(S[C@@H]5O[C@H](CO)[C@@H](O)[C@H](O)[C@H]5O)c(F)c4F)C4=N/C(=C(/c5c(F)c(F)c(F)c(F)c5F)c5ccc([nH]5)/C(c5c(F)c(F)c(S[C@@H]6O[C@H](CO)[C@@H](O)[C@H](O)[C@H]6O)c(F)c5F)=C5/C=CC(=N5)C3c3c(F)c(F)c(F)c(F)c3F)C=C4)C2C1` (stereo partly drawn), the Drug uptake is 9.8 ng/g in [1]; 6.1 ng/g in data set [2]; 2.2 ng in data set [3]; 60 ng in data set [4]; “Active” in [5]; 7 ng in data set [6]. The Drug uptake was 4 ng in data set [7]; 3 ng/g in data set [8]; 1.8 ng/g in data set [10]; 18 ng in data set [11]; 9 ng in data set [12]; 7 ng/g in [16]. In addition, the Drug uptake in [17] was 14 ng; in data set [18] it was 8 ng; in data set [19], 60 ng/g; in data set [20], 41 ng; in [22], 11 ng; in data set [23] it was “Active”. In addition, the outcome in data set [9], in data set [13] and in [21] was Active. Besides, the Time in data set [14] worked out at 48 h. For the same compound, the EC50 in [15] is 0.5 nM.

(Values after ChEMBL document CHEMBL3734686, “Synthesis, Photophysical Properties, and Biological Evaluation of trans-Bisthioglycosylated Tetrakis(fluorophenyl)chlorin for Photodynamic Therapy” (J Med Chem, 2015).)
